Key:
[1] = system: male C57BL/6 mice; experiment: Oral glucose tolerance test in normoglycemic mice; format: in vivo
How it was run: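 Male C57BL/6 mice, 8 weeks old, fasted 16 h. Test compound given orally 30 min before a glucose load of 2 g/kg (10 ml/kg). Tail-nick blood glucose read by glucose strip before loading and at 0, 15, 30, 60 and 120 min after. Glucose AUC0–120min calculated by the trapezoidal rule. n=6; mean±S.E.M.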

[2] = system: db/db mice; experiment: 4-week repeated administration in db/db mice; format: in vivo; settings: 4-week repeated oral dosing
How it was run: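 Male db/db mice, 8 weeks old, 7 per group, allocated by HbA1c and blood glucose after a 16 h fast. Test compound given orally once daily for 28 days. HbA1c measured from tail-vein blood on days 0 and 28. Blood glucose checked twice weekly. Body weight taken daily. OGTT on day 29, 24 h after the last dose: glucose 2 g/kg, samples at −60, 0, 15, 30, 60 and 120 min. Mean±S.E.M.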

[3] = system: male C57BL/6 mice; experiment: Total GLP-1 in plasma after glucose loading in normoglycemic mice; format: in vivo; settings: 30 min after glucose loading
How it was run: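 Fasted (16 h) 8-week-old male C57BL/6 mice, 7 per group, dosed orally with test compound or vehicle 30 min before a 2 g/kg glucose load. Plasma collected from the subclavian vein 30 min after loading. Total GLP-1 measured by multispecies ELISA. One-way ANOVA with Dunnett's test versus vehicle.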

[4] = system: mice; settings: cited from earlier work
[5] = Pharmacokinetic profiles in male C57BL/6 mice; format: in vivo; settings: for AUC(0-t): AUC0-24hr
[6] = target: T1, human SGLT2 (Homo sapiens, UniProt P31639); experiment: [14C]-AMG uptake inhibition in HEK293 cells stably expressing human SGLT2; format: cell-based; settings: human SGLT2 vs human SGLT1, in vitro
T1 sequence (P31639 1-672): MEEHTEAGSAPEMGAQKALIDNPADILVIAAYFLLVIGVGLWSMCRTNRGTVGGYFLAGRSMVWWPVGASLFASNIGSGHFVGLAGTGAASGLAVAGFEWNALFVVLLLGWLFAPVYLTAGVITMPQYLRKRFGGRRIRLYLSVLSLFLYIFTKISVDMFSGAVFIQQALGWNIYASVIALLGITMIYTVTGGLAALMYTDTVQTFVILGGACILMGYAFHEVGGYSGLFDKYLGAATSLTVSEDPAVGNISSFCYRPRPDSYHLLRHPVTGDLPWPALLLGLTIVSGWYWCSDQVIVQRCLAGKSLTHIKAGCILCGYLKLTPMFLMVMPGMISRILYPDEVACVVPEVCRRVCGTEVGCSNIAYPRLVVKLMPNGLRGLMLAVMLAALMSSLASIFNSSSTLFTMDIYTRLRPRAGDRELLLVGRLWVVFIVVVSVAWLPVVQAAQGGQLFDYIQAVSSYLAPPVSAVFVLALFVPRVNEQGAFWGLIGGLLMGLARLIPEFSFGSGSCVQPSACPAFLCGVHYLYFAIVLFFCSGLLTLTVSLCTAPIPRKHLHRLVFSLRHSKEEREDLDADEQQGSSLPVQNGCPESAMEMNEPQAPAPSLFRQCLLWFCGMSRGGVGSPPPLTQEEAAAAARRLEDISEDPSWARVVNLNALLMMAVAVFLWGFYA

[7] = system: male C57BL/6 mice; experiment: Urinary glucose excretion over 24 h in normoglycemic mice; format: in vivo; settings: single oral dose 3 mg/kg with 2 g/kg glucose, 24 h urine
How it was run: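 Male C57BL/6 mice, 8 weeks old, 3 per group, allocated by body weight and fasted overnight. […] Urine collected in metabolism cages over 24 h. Urine volume and glucose measured by clinical chemistry analyser and normalised to body weight.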

[8] = single oral 1 mg/kg 30 min before glucose 2 g/kg
[9] = male, C57BL/6, mouse, plasma, po
[10] = male, C57BL/6, mouse, plasma, po, 0.3 mg/kg, mice
[11] = male, C57BL/6, mouse, plasma, po, 1 mg/kg, mice

Tmax [5, 9] [h] | half-life [5, 9] [h] | AUC(0-t) [5, 10] [ng·h/mL] | Cmax [5, 10] [ng/mL] | AUC(0-t) [5, 11] [ng·h/mL] | Cmax [5, 11] [ng/mL] | AUC(0-t) ([5]; male, C57BL/6, mouse, plasma, po, 3 mg/kg, mice) [ng·h/mL] | maximum plasma level ([5]; mice, single oral dose 0.1 mg/kg) [ng/mL] | selectivity for SGLT2 over SGLT1 [6] [fold] | Structure (SMILES) | effect on blood glucose increases during OGTT [1, 8] | change in body weight compared to vehicle-treated db/db mice [2] | Total GLP-1 in plasma ([3]; single oral 1 mg/kg) [pM] | reduction of glucose reabsorption ([4]; SGLT1 and SGLT2 double-knockout mice) [%] | inhibition of glucose reabsorption ([4]; wild-type mice) [%] | area under the curve (AUC) of glucose tolerance, OGTT 120 min ([1]; single oral 0.3 mg/kg 30 min before glucose 2 g/kg) [mg·h/dL] | area under the curve (AUC) of glucose tolerance, OGTT 120 min [1, 8] [mg·h/dL] | area under the curve (AUC) of glucose tolerance, OGTT 120 min ([1]; single oral 3 mg/kg 30 min before glucose 2 g/kg) [mg·h/dL] | Urinary glucose excretion [7] [mg/g body weight] | Total GLP-1 in plasma ([3]; single oral 0.3 mg/kg) [pM] | Total GLP-1 in plasma ([3]; single oral 3 mg/kg, 3 mg/kg) [pM]
 |  |  |  |  |  |  |  |  | CCOc1ccc(Cc2cc([C@@H]3O[C@H](CO)[C@@H](O)[C@H](O)[C@H]3O)ccc2Cl)cc1 [Dapagliflozin, (1S)-1,5-anhydro-1-C-{4-chloro-3-[(4-ethoxyphenyl)methyl]phenyl}-D-glucitol, reference compound] | decreased blood glucose increases during OGTT | did not induce a significant change in body weight | 15.5 ± 5.7 |  |  |  |  |  |  |  | 
 |  |  |  |  |  |  |  |  | OC[C@H]1O[C@@H](c2ccc(Cl)c(Cc3ccc(O[C@H]4CCOC4)cc3)c2)[C@H](O)[C@@H](O)[C@@H]1O [Empagliflozin] |  |  |  | 100 | 56 |  |  |  |  |  | 
0.5 | 3.1 | 473 | 142 | 1300 | 439 | 5460 | 142 | 10 | CCc1ccc(Cc2cc([C@@H]3O[C@H](CO)[C@@H](O)[C@H](O)[C@H]3O)cc3c2CCC3)cc1 [HM41322, (2S,3R,4R,5S,6R)-2-[7-(4-ethylbenzyl)-2,3-dihydro-1H-inden-5-yl]-6-(hydroxymethyl)tetrahydro-2H-pyran-3,4,5-triol] |  | did not induce a significant change in body weight | 18.0 ± 5.0 |  |  | 303.3 ± 60.17 | 228.5 ± 16.96 | 170.7 ± 13.14 | 19.32±1.16 | 15.0 ± 6.6 | 34.2 ± 9.7

From paper PMC6315097 (The Korean Journal of Physiology & Pharmacology : Official …, 2018)
